SENP1 FRET inh: blocks the human SENP1 SUMO protease catalytic domain; Q9P0U3; recombinant SENP1 catalytic domain, CyPet-SUMO1-YPet FRET cleavage; inhibition, % at 10 µM; 0.21% of 360,000 active; AID 624204;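 active = inhibition at least 30% at 10 µM, raw YFP signal under a set limit, fluorescence ratio 0.5 to 1.5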;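 note: 0% = enzyme with DMSO and 100% = no enzyme wells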
Target sequence (Q9P0U3 419-644 limits assumed): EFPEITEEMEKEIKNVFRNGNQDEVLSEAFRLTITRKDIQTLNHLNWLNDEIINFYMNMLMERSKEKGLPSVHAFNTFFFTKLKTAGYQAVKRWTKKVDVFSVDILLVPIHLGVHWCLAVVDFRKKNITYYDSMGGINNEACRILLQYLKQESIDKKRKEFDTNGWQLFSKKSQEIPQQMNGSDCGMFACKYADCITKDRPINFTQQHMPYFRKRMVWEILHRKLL
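Test system: recombinant human SENP1 catalytic domain, His6-tagged / Medium: pH 8 Tris buffer with EDTA, NaCl, BME, BSA, NP40, catalase / Also added: SUMO1 FRET substrate flanked by Cypet and Ypet, 25 nM / Times: 50 min reaction at room temperature / Signal: FRET, CFP and YFP emission / Control set: no-enzyme low control and enzyme-plus-DMSO high control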
TPT1 inhibitor: inhibitors of Candida albicans tRNA 2'-phosphotransferase TPT1; 0.81% of 300,000 active; AID 1962; recombinant caTPT1, FP RNA substrate dephosphorylation; inhibition, % at 5 µM;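 active = inhibition above the mean of all tested compounds plus 3 SD, set per screening campaign, cut at about 24% in these data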;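 note: plate controls were DMSO alone for no effect and ferristatin control at 100 nM for full effect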
Rpn11 block: inhibitors of human proteasome Rpn11; O00487; human 26S proteasome, Ub4-pepOG fluorescence polarization; 20S core pre-blocked with epoxomicin; inhibition, % at 20 µM; 0.59% of 360,000 active;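 active = inhibition at 20 µM, scaled to each plate's controls, above about 33%, limit read from the data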
HNF4A DNA FP: change in binding of human HNF4 alpha to DNA; P41235; activity change, % at 10 µM; 0.3% of 360,000 active; HNF4a-FITC DNA binding, fluorescence polarization, 1 h; in the data active = activity change above about 30%, passing the limit was not always enough
ATG4B inhibitor: ATG4B (human) cysteine protease inhibition | Q9Y4P1 | ATG4B cleavage of LC3-PLA2, NBD-HPC fluorescence, 1 h | inhibition, % at 8.33 µM | 0.51% of 340,000 active
Target sequence (Q9Y4P1 whole entry, looked up): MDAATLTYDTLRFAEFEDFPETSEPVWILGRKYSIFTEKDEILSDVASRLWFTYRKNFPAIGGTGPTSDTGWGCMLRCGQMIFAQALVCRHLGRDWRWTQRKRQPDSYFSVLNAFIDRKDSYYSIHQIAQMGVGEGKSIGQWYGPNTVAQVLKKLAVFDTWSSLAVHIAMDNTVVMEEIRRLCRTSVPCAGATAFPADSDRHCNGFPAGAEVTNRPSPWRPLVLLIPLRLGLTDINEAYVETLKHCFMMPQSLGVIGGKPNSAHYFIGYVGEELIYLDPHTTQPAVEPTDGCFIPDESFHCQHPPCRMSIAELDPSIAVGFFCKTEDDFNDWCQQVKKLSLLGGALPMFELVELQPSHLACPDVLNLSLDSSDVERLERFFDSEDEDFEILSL
CSN inh: inhibitors of human CSN-mediated cullin deneddylation | Q92905 | Purified CSN, SCF-Nedd8-OG deneddylation, fluorescence polarization | inhibition, % at 12.5 µM | 0.38% of 360,000 active;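 active = pattern-corrected inhibition above about 35%, with an unprinted fluorescence ratio check between 0.5 and 1.5, limit read from the data, passing the limit was not always enough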;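 note: 0% = enzyme with substrate and 100% = substrate without enzyme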
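assay system = purified human Csn5 enzyme expressed in HEK293T cells | amount = 0.24 nM enzyme | buffer or medium = Tris/NaCl/DTT buffer, pH 7.5 | reagent = 10 nM SCFSkp2-Nedd8OG | compound = one concentration, 12.5 µM, 0.25% DMSO | times = 90 min reaction at room temperature | signal = FP | read-out basis = % inhibition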
Rpn11 confirm: confirmation of human proteasome Rpn11 inhibitors; shares compounds with Rpn11 block; purified human 26S proteasome, Ub4-pepOG fluorescence polarization; proteasome pretreated with epoxomicin; inhibition, % at 20 µM; 29% of 1,900 active; AID 602318
MMP-2 inh: blocks human MMP-2, flagging nonselective RPN11 hits; 4% of 1,900 active; recombinant MMP-2, FRET peptide cleavage fluorescence; shares compounds with Rpn11 block; inhibition, % at 20 µM;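 note: human MMP-2 activated beforehand with APMA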
Thrombin inh: thrombin (bovine) inhibition counter-screen; AID 602333; 13% of 1,900 active; inhibition, % at 20 µM; bovine thrombin cleavage of Ub4-pepOG, fluorescence polarization; shares compounds with Rpn11 block;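 active = mean inhibition at least 40% at 20 µM, or signal 3 deviations below plate average, so some actives read negative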;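 note: plate controls were thrombin with DMSO for no effect and buffer wells lacking thrombin for full effect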
Starred values were filed as active, the others as inactive. Rows were chosen to be rich in hits. Some 2% of all compounds tested hit in one or more screens of this group. Cut-off read from the data, not from the text of the source, unless noted: active = inhibition above about 40%; inactive = the rest.

For Cc1ccc(CNc2oc(-c3ccco3)nc2S(=O)(=O)c2ccccc2)cc1 the results were SENP1 FRET inh -1, TPT1 inhibitor 1, Rpn11 block 80*, HNF4A DNA FP 3, ATG4B inhibitor -12, CSN inh 5, Rpn11 confirm 7, MMP-2 inh 20 and Thrombin inh 0.
CCOC(=O)c1[nH]c(CSc2nnnn2-c2ccccc2C)c(C(=O)OCC)c1C was read as SENP1 FRET inh 1, TPT1 inhibitor 2, Rpn11 block 62*, HNF4A DNA FP 15, ATG4B inhibitor -7, CSN inh 3, Rpn11 confirm 30, MMP-2 inh 12 and Thrombin inh 5.
`Cn1c(N)c(C(=O)COC(=O)c2cc(C3CC3)nc3ccccc23)c(=O)n(Cc2ccccc2)c1=O` gave SENP1 FRET inh -85, TPT1 inhibitor 16, Rpn11 block 41*, HNF4A DNA FP 20, ATG4B inhibitor -17, CSN inh 2, Rpn11 confirm 29, MMP-2 inh -15 and Thrombin inh 6.
For CCOc1ccccc1NC(=O)COC(=O)C(Cc1ccccc1)NC(=O)c1ccco1 (stereo not given) the results were SENP1 FRET inh 3, Rpn11 block 0, HNF4A DNA FP -2, ATG4B inhibitor 0 and CSN inh -8.
COc1ccc(C(=O)C=Cc2ccc3c(c2)OCO3)cc1OC was read as SENP1 FRET inh -30, Rpn11 block 1, HNF4A DNA FP 0 and CSN inh 4.
`CC(C)(C)C(=O)Nc1ccccc1C(=O)NCCC(=O)Nc1ccccc1` gave SENP1 FRET inh 3, TPT1 inhibitor -3, Rpn11 block -3, HNF4A DNA FP -2, ATG4B inhibitor 5 and CSN inh 0.
For CC(=O)Nc1ccc(/C(C)=N/NC(=O)c2ccc(COc3ccccc3Cl)o2)cc1 the results were SENP1 FRET inh -1, TPT1 inhibitor 0, Rpn11 block 70*, HNF4A DNA FP -9, ATG4B inhibitor -4, CSN inh 4, Rpn11 confirm 46*, MMP-2 inh -102 and Thrombin inh 16.
For CN(C)/C=C1/Sc2ccccc2C1=O the results were SENP1 FRET inh -157, TPT1 inhibitor -5, Rpn11 block -10, HNF4A DNA FP 2, ATG4B inhibitor -5 and CSN inh -2.
Screening Cn1c(SCC(=O)NCC2CCCO2)ncc(C(=O)Nc2ccc(Cl)cc2)c1=O (stereo not given) returned SENP1 FRET inh -6, TPT1 inhibitor 3, Rpn11 block 64*, HNF4A DNA FP 2, ATG4B inhibitor 0, CSN inh 8, Rpn11 confirm 11, MMP-2 inh -47 and Thrombin inh -3.
For CC(C)(C)NC(=O)COC(=O)c1ccccc1C(=O)c1ccccc1 the results were SENP1 FRET inh 2, TPT1 inhibitor 0, Rpn11 block 2, HNF4A DNA FP -2, ATG4B inhibitor 2 and CSN inh -12.
`COC(=O)/C(C#N)=C/c1c(N2CCN(c3ccc(OC)cc3)CC2)nc2c(C)cccn2c1=O` gave SENP1 FRET inh -11, TPT1 inhibitor 5, Rpn11 block -5, HNF4A DNA FP -2, ATG4B inhibitor 9 and CSN inh 16.
`COc1ccc(S(=O)(=O)N(C)C[C@H]2Oc3c(NC(=O)C4CCCCC4)cccc3C(=O)N([C@H](C)CO)C[C@@H]2C)cc1` gave SENP1 FRET inh 1, Rpn11 block -6, HNF4A DNA FP 3, ATG4B inhibitor -9 and CSN inh 0.
CCCCCCCCN1N=N[C@H]2[C@H]1[C@@H]1C[C@H]2N(C(=O)OC(C)(C)C)O1 was read as SENP1 FRET inh 2, Rpn11 block 7, HNF4A DNA FP -1, ATG4B inhibitor 3 and CSN inh 0.
`O=c1[nH]c(CSc2ncnc3sccc23)nc2cc(C(F)(F)F)ccc12` gave SENP1 FRET inh -50, TPT1 inhibitor 20, Rpn11 block 49*, HNF4A DNA FP 5, ATG4B inhibitor 9, CSN inh 16, Rpn11 confirm 46*, MMP-2 inh -7 and Thrombin inh -9.
`Cc1ccc2oc(C(=O)Nc3cc(C)on3)c(C)c2c1` gave SENP1 FRET inh -1, Rpn11 block -2, HNF4A DNA FP 3, ATG4B inhibitor -1 and CSN inh 0.
NCCCC[C@H]1CN=C(N)N1CC1CCCCC1 was read as SENP1 FRET inh -1, TPT1 inhibitor 0, Rpn11 block 34*, HNF4A DNA FP -29, ATG4B inhibitor 0, CSN inh 2, Rpn11 confirm -12, MMP-2 inh -3 and Thrombin inh 47*.
For CCCOc1ccc(C(=O)c2ccccc2C(=O)O)cc1OCCC the results were SENP1 FRET inh 2, TPT1 inhibitor -2, Rpn11 block 1, HNF4A DNA FP -4, ATG4B inhibitor -8 and CSN inh 2.
CCCN(CC(=O)Nc1cc(C)on1)S(=O)(=O)c1cccc(C(F)(F)F)c1 was read as SENP1 FRET inh 3, TPT1 inhibitor -3, Rpn11 block 35*, HNF4A DNA FP 5, ATG4B inhibitor -13, CSN inh 1, Rpn11 confirm -5, MMP-2 inh 21 and Thrombin inh 1.
For CC(=O)Nc1ccc(C(=O)N/N=C/c2cc(Br)cc(Br)c2O)cc1 the results were SENP1 FRET inh -26, TPT1 inhibitor 16, Rpn11 block 22, HNF4A DNA FP 12, ATG4B inhibitor -8 and CSN inh 5.
`O=C(CCN1C(=O)/C(=C/C=C/c2ccccc2)SC1=S)Nc1nc2ccccc2s1` gave SENP1 FRET inh -7, TPT1 inhibitor 5, Rpn11 block 54*, HNF4A DNA FP 12, ATG4B inhibitor 12, CSN inh 0, Rpn11 confirm 32, MMP-2 inh -14 and Thrombin inh -51.
Screening C[C@H](CO)N1C[C@H](C)[C@H](CN(C)C(=O)Nc2ccccc2F)OCc2cnnn2CCCC1=O returned SENP1 FRET inh 3, Rpn11 block -3, HNF4A DNA FP -5 and CSN inh 3.
`CC1CN(C(=O)COC(=O)c2ccc3ncsc3c2)CC(C)O1` (stereo not given) gave SENP1 FRET inh -14, Rpn11 block 0, HNF4A DNA FP -3, ATG4B inhibitor 3 and CSN inh 1.

Screening data: PubChem BioAssay, several laboratories
